Measured values reported in ChEMBL document CHEMBL3616427, “Design, synthesis, and biological evaluation of amide imidazole derivatives as novel metabolic enzyme CYP26A1 inhibitors” (Bioorg Med Chem, 2015).

Tests used:
Cytochrome P450 26A1 [1] = target: T1, Cytochrome P450 26A1 (Homo sapiens, UniProt O43174); assay: Inhibition of CYP26A1 in ATRA-induced human HL60 cell microsomes incubated for 30 mins in dark condition with NADPH and ATRA by HPLC method; assay type: cell-based, HL-60
T1 sequence (O43174 whole entry): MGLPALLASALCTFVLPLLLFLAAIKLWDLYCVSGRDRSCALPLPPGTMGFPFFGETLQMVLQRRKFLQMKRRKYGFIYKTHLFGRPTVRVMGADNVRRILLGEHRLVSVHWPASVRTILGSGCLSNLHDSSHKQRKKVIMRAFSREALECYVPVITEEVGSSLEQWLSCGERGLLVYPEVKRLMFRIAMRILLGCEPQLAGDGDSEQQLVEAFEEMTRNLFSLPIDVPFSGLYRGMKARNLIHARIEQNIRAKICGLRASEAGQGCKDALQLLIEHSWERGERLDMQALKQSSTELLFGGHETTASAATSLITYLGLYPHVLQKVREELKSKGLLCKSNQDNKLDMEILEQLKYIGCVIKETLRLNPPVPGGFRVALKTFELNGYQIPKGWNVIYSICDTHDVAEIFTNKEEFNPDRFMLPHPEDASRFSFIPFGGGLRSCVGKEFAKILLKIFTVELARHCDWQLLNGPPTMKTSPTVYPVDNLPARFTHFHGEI

HL-60 [2] = assay: Growth inhibition of human HL60 cells at 10 uM incubated for 48 hrs in presence of 0.1 uM ATRA by MTT assay; assay type: functional
Outline: (§1)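 HL-60 cells plated at 1–104 cells/well (so in the source) and held 24 h at 37 °C, then exposed 48 h to inhibitor at 10 µM and/or ATRA at 0.1 µM. MTT (2 mg/mL) was added for 4 h at 37 °C, the supernatant was discarded, formazan was dissolved in DMSO and absorbance read at 570 nm. Percent growth inhibition reported.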

HL-60 [3] = assay: Induction of cell differentiation in human HL60 cells at 10 uM incubated for 72 hrs in presence of 0.1 uM ATRA by NBT dye based assay; assay type: functional
HL-60 [4] = assay: Induction of cell differentiation in human HL60 cells at 10 uM incubated for 72 hrs by NBT dye based assay; assay type: functional
HL-60 [5] = assay: Growth inhibition of human HL60 cells at 10 uM incubated for 48 hrs by MTT assay; assay type: functional; details: HL-60, 48 h, read-out: GI; outline: as §1
HL-60 [6] = assay: Induction of cell differentiation in human HL60 cells at 0.1 uM incubated for 72 hrs by NBT dye based assay; assay type: functional
HL-60 [7] = assay: Growth inhibition of human HL60 cells at 0.1 uM incubated for 48 hrs by MTT assay; assay type: functional; details: HL-60, 48 h, read-out: GI; outline: as §1
Cytochrome P450 2D6 = Cytochrome P450 2D6 (Homo sapiens, UniProt P10635); assay: Inhibition of CYP2D6 (unknown origin) incubated for 45 mins using NADPH and ATRA by HPLC assay; assay type: ADME
Cytochrome P450 2D6, sequence (P10635 whole entry): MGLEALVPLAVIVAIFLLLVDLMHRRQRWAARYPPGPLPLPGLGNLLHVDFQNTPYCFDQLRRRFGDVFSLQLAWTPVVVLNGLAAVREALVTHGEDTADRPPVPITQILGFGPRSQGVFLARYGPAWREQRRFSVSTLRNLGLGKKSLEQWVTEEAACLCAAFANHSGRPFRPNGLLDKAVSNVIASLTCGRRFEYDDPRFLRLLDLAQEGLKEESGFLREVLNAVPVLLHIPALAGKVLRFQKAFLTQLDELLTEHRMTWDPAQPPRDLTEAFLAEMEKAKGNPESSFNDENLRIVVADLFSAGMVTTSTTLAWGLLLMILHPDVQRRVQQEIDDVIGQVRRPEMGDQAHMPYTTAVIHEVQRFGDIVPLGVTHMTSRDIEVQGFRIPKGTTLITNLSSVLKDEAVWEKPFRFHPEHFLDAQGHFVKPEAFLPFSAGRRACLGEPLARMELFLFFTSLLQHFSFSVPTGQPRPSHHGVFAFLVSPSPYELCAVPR

Cytochrome P450 26A1 [8] = target: T1, Cytochrome P450 26A1; assay: Inhibition of CYP26A1-mediated ATRA metabolism in human HL60 cells assessed as ATRA level at 5 uM incubated for 96 hrs by HPLC method (reference value: 1.21 uM); assay type: cell-based; details: hl-60, 96 h
Cytochrome P450 26A1 [9] = target: T1, Cytochrome P450 26A1; assay: Inhibition of CYP26A1-mediated ATRA metabolism in human HL60 cells assessed as ATRA level at 5 uM incubated for 24 hrs by HPLC method (reference value: 7.19 uM); assay type: cell-based; details: hl-60, 24 h
Cytochrome P450 26A1 [10] = target: T1, Cytochrome P450 26A1; assay: Inhibition of CYP26A1-mediated ATRA metabolism in human HL60 cells assessed as ATRA level at 5 uM incubated for 72 hrs by HPLC method (reference value: 3.6 uM); assay type: cell-based; details: hl-60, 72 h
Cytochrome P450 26A1 [11] = target: T1, Cytochrome P450 26A1; assay: Inhibition of CYP26A1-mediated ATRA metabolism in human HL60 cells assessed as ATRA level at 5 uM incubated for 48 hrs by HPLC method (reference value: 4.95 uM); assay type: cell-based; details: hl-60, 48 h
Cytochrome P450 3A4 = Cytochrome P450 3A4 (Homo sapiens, UniProt P08684); assay: Inhibition of CYP3A4 (unknown origin) incubated for 45 mins using NADPH by fluorescence assay; assay type: ADME
Cytochrome P450 3A4, sequence (P08684 whole entry): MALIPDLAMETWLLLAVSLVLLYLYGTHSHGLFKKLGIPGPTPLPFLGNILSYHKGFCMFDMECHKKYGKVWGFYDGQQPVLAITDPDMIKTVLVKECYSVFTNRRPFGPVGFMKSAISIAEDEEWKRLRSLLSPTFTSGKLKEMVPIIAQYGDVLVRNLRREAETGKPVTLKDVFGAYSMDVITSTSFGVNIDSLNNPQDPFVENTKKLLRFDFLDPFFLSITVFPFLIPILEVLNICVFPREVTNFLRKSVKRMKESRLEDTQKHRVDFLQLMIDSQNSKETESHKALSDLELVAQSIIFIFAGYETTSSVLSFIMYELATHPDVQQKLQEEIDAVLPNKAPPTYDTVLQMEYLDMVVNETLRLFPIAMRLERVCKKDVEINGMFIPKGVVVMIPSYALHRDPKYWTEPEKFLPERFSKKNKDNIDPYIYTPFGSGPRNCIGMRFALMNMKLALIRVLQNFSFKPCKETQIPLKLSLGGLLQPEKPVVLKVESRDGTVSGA

Cytochrome P450 26A1 [12] = target: T1, Cytochrome P450 26A1; assay: Inhibition of CYP26A1 (unknown origin)
[13] = Selectivity index, ratio of IC50 for CYP3A4 (unknown origin) to IC50 for CYP26A1 in ATRA-induced human HL60 cell microsomes; set-up: species or system HL-60
[14] = Selectivity index, ratio of IC50 for CYP2D6 (unknown origin) to IC50 for CYP26A1 in ATRA-induced human HL60 cell microsomes; set-up: species or system HL-60

| SMILES | IC50 (Cytochrome P450 26A1 [1]) | growth inhibition (GI) (HL-60 [2]) | Activity (HL-60 [3]) | Activity (HL-60 [4]) | inhibition of growth at 10 µM (HL-60 [5]) | further results |
| --- | --- | --- | --- | --- | --- | --- |
| CC1=C(/C=C/C(C)=C/C=C/C(C)=C/C(=O)O)C(C)(C)CCC1 [TRETINOIN] | – | – | – | – | – | Activity (HL-60 [6]): 28.04%; inhibition of growth at 0.1 µM (HL-60 [7]): 21.8% |
| Clc1cccc(C(c2ccc3[nH]cnc3c2)n2ccnc2)c1 (stereo not drawn) [LIAROZOLE] | – | 48.37% | 45.55% | 0% | 16.4% | IC50 (Cytochrome P450 2D6): 4760 nM |
| CC(C)COC(=O)C(Cn1ccnc1)NC(=O)c1ccc(-c2ccccc2)cc1 (stereo not drawn) | 970 nM | 46.55% | 39.87% | 0% | 8.99% | – |
| CC(C)OC(=O)C(Cn1ccnc1)NC(=O)c1nc2ccccc2s1 (stereo not drawn) | 630 nM | 46.36% | 50.85% | 0% | 5.04% | – |
| COC(=O)C(Cn1ccnc1)NC(=O)c1ccc(-c2ccccc2)cc1 (stereo not drawn) | 370 nM | 51.38% | 47.69% | 0% | 9.64% | – |
| CCC(CC)[C@H](c1ccc(Nc2nc3ccccc3s2)cc1)n1cncn1 | – | – | – | – | – | IC50 (Cytochrome P450 26A1 [12]): 4 nM |
| COC(=O)C(Cn1ccnc1)NC(=O)c1nc2ccccc2s1 (stereo not drawn) | 410 nM | 50.36% | 49.11% | 0% | 8.64% | – |
| Cc1nn(-c2ccccc2)c(Cl)c1C(=O)NC(Cn1ccnc1)C(=O)OC(C)C (stereo not drawn) | 460 nM | 44.79% | 51.85% | 0% | 4.98% | Activity (Cytochrome P450 26A1 [8]): 4.41 µM; Activity (Cytochrome P450 26A1 [9]): 9.22 µM; Activity (Cytochrome P450 26A1 [10]): 6.06 µM; Activity (Cytochrome P450 26A1 [11]): 7.87 µM; IC50 (Cytochrome P450 3A4): 4920 nM; Ratio IC50 [13]: 11; IC50 (Cytochrome P450 2D6): 9640 nM; Ratio IC50 [14]: 21 |
| CC(C)COC(=O)C(Cn1ccnc1)NC(=O)c1nc2ccccc2s1 (stereo not drawn) | 1110 nM | 43.33% | 38.62% | 0% | 9.49% | – |
| CC(C(c1ccc(Nc2nc3ccccc3s2)cc1)n1cncn1)N(C)C (stereo not drawn) | – | – | – | – | – | IC50 (Cytochrome P450 26A1 [12]): 10 nM |

Further lines, with some results ahead:

| IC50 (Cytochrome P450 26A1 [1]) | SMILES | growth inhibition (GI) (HL-60 [2]) | Activity (HL-60 [3]) | Activity (HL-60 [4]) | inhibition of growth at 10 µM (HL-60 [5]) | further results |
| --- | --- | --- | --- | --- | --- | --- |
| 650 nM | CCOC(=O)C(Cn1ccnc1)NC(=O)c1ccc(-c2ccccc2)cc1 (stereo not drawn) | 48.19% | 45.64% | 0% | 7.61% | – |
| 790 nM | CCCOC(=O)C(Cn1ccnc1)NC(=O)c1ccc(-c2ccccc2)cc1 (stereo not drawn) | 42.92% | 44.78% | 0% | 5.04% | – |
| 1020 nM | Cc1nn(-c2ccccc2)c(Cl)c1C(=O)NC(Cn1ccnc1)C(=O)OCC(C)C (stereo not drawn) | 43.54% | 40.79% | 0% | 8.24% | – |
| 740 nM | CCOC(=O)C(Cn1ccnc1)NC(=O)c1nc2ccccc2s1 (stereo not drawn) | 45.4% | 48.31% | 0% | 6.66% | – |
| 220 nM | COC(=O)C(Cn1ccnc1)NC(=O)c1c(C)nn(-c2ccccc2)c1Cl (stereo not drawn) | 55.36% | 50.51% | 0% | 10.9% | Activity (Cytochrome P450 26A1 [8]): 3.51 µM; Activity (Cytochrome P450 26A1 [9]): 9.3 µM; Activity (Cytochrome P450 26A1 [10]): 5.67 µM; Activity (Cytochrome P450 26A1 [11]): 7.45 µM; IC50 (Cytochrome P450 3A4): 1170 nM; IC50 (Cytochrome P450 2D6): 5560 nM |
| 600 nM | CCOC(=O)C(Cn1ccnc1)NC(=O)c1c(C)nn(-c2ccccc2)c1Cl (stereo not drawn) | 52.17% | 46.44% | 0% | 7.25% | – |
| 540 nM | CC(C)OC(=O)C(Cn1ccnc1)NC(=O)c1ccc(-c2ccccc2)cc1 (stereo not drawn) | 54.58% | 53.91% | 0% | 6.58% | – |
| 840 nM | CCCOC(=O)C(Cn1ccnc1)NC(=O)c1nc2ccccc2s1 (stereo not drawn) | 47.83% | 42.62% | 0% | 7.64% | – |
| 620 nM | CCCOC(=O)C(Cn1ccnc1)NC(=O)c1c(C)nn(-c2ccccc2)c1Cl (stereo not drawn) | 45.58% | 43.83% | 0% | 6.59% | – |
